Measured values as given in PMC3738169 (Journal of medicinal chemistry, 2012).

What was measured:
[1] = tested on: p-Akt T308 in C4-2LucBAD cells; experiment: p-Akt T308 Western blot in C4-2LucBAD cells; assay type: cell-based; conditions: 3 h, dose-response, control PBS
Outline: (§1)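 Cells were seeded at 4×105 per 6 cm dish, grown 48 h to about 80% confluence, then exposed to test compound for 3 h with PBS as control. C4-2LucBAD cells were in RPMI 1640, serum-free for 18 h beforehand. LNCaP cells were in T-Medium with 2.5% FBS. U-87 MG cells were in DMEM, serum-free. HEPES pH 7.4 lysates with protease and phosphatase inhibitors were blotted for p-Akt T308, Akt and β-actin.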

[2] = tested on: p-Akt T308 in prostate cancer LNCaP cells; experiment: p-Akt T308 Western blot in LNCaP cells; assay type: cell-based; conditions: LNCaP cells incubated with 11, 3 h, dose-response, control PBS
Outline: as §1

[3] = tested on: p-Akt T308 in glioblastoma-astrocytoma U-87 MG cells; experiment: p-Akt T308 Western blot in U-87 MG cells; assay type: cell-based; conditions: U-87 MG cells (no PSA) incubated with 11, 3 h, control PBS
Outline: as §1

C4-2LucBAD cells [4] = experiment: Caspase 3 assay in C4-2LucBAD cells; assay type: cell-based
[5] = tested on: purified active human PSA; p-Akt T308 in BT-549 cells; experiment: Cleavage of compound 11 with purified PSA, then p-Akt T308 in BT-549 cells; assay type: cell-based; conditions: 11 without PSA, added to BT-549 cells for 30 min
Outline: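 Test compound was pre-incubated 6 h at 37 °C in 50 mM Tris-HCl, 0.1 M NaCl, pH 7.8 with increasing concentrations of enzymatically active PSA purified from human semen. It was then applied for 30 min to serum-starved BT-549 cells, maintained in RPMI 1640 with 10% FBS and 0.023 U/mL insulin. p-Akt T308 was read by Western blot against a PBS control, in three independent experiments.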

[6] = tested on: p-Akt T308 (PI3K/Akt pathway) in breast cancer BT-549 cells; experiment: p-Akt T308 Western blot in BT-549 cells; assay type: cell-based
Outline: (§2)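 BT-549 cells (RPMI 1640, 10% FBS, 0.023 U/mL insulin) and C4-2 cells (RPMI 1640, 10% FBS) were seeded at 4×105 per 6 cm dish, grown 48 h to about 80% confluence, then moved to serum-free medium. Dosing was a 30 min concentration series with DMSO control, or a 3 h series or 30 min–6 h time course with PBS control. Lysates went to 12% SDS-PAGE and were probed for p-Akt T308, Akt and β-actin, with infrared detection and densitometry.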

[7] = tested on: p-Akt T308 (PI3K/Akt pathway) in prostate cancer C4-2 cells; experiment: p-Akt T308 Western blot in C4-2 cells; assay type: cell-based
Outline: as §2

[8] = tested on: p-Akt T308 in breast cancer BT-549 cells; experiment: C4-2 conditioned medium assay; assay type: cell-based; conditions: 11 incubated in media conditioned by BT-549 cells
Outline: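 Test compound held 6 h at 37 °C (5% CO2, humidified) in serum-free medium on producer cells; this line's arm used BT-549-conditioned medium. Medium then transferred to BT-549 cells for 3 h. Cells seeded 4×10^5 per 6 cm dish, grown 48 h to ~80% confluence; BT-549 medium carried 0.023 U/mL insulin. Phospho-Akt T308 read by Western blot of clarified lysates; n=3.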

C4-2LucBAD cells [9] = conditions: C42LucBAD cells that ectopically express BAD; cited from earlier work
Water solubility = conditions: qualitative statement

## Mu-LEHSSKLQL-8-(4-(Hydroxymethyl)phenyl)-2-morpholino-4H-chromen-4-one [Compound 11]
[1]
  p-Akt T308 levels: dose-dependent reduction
[2]
  p-Akt T308 levels: dose-dependent reduction
[3]
  p-Akt T308 levels: No significant reduction
C4-2LucBAD cells [4]; 6 h
  Caspase 3 activity compared with active inhibitor: Somewhat lower levels
C4-2LucBAD cells [4]; 6 h after administration, fluorogenic substrate Ac-DEVD-7-amido-4-trifluoromethylcoumarin, n=2, vs DMSO control
  Caspase 3 activity (apoptosis): increased
[5]
  p-Akt T308 levels in BT-549 cells, 11 without enzymatically active PSA: had no effect
[6]; BT-549 cells (no PSA) incubated with 11, 3 h, control PBS
  p-Akt T308 levels: No significant reduction
[6]; BT-549 cells treated with 11 from 30 min to 6 h, Western blot, three independent experiments
  p-Akt T308 levels, time course: no significant differences
[7]; C4-2 cells incubated with 11, 3 h, dose-response, control PBS
  p-Akt T308 levels: dose-dependent reduction
[7]; C4-2 cells treated with 11 from 30 min to 6 h, vs control, Western blot, three independent experiments
  p-Akt T308 levels, time course: time-dependent reduction
[8]
  p-Akt T308 levels in BT-549 cells after 11 incubated in BT-549 conditioned media: had no effects

## O=c1cc(N2CCOCC2)oc2c(-c3ccccc3)cccc12 [LY294002]
C4-2LucBAD cells [9]
  induction of apoptosis: induces apoptosis
Water solubility
  water solubility: poor water solubility

## CC(C)CC(N)C(=O)OCc1ccc(-c2cccc3c(=O)cc(N4CCOCC4)oc23)cc1 (stereo not shown) [Compound 10, 4-(2-morpholino-4-oxo-4H-chromen-8-yl) benzyl-2-amino-4-methylpentanoate]
[6]; BT-549 cells, 30 min, dose-response analysis
  concentration that completely inhibited Akt phosphorylation: 30 µM
[7]; C4-2 and BT-549 cells, p-Akt T308 read-out, 30 min
  PI3 kinase inhibitory potency relative to LY294002: comparable to LY294002
[7]; C4-2 cells, 30 min, dose-response analysis
  concentration that completely inhibited Akt phosphorylation: 30 µM
